Experimental data collected from several papers.
Compare with care: the assays were run in different laboratories.
Sample: plasma

`CC(C)C[C@H](NC(=O)NCc1cn(-c2ccccc2C(=O)OCn2cc(F)c(=O)[nH]c2=O)nn1)C(=O)NO` gave a bioavailability of ~0.64% (male Sprague-Dawley rat; oral, 50 mg/kg).
The bioavailability of `COc1cc(-c2cc(C(C)=O)n3ccccc23)c(OC)cc1Cn1ccnc1` is reported as 50.3% (male Sprague-Dawley rat; oral, 5 mg/kg).
The bioavailability of `COc1nc(-c2cccc(-c3ccccc3)c2C)ccc1CNCCNC(=O)CCCCCCCCCCC(=O)N1CCN(CCNC(=O)c2cc3c(=O)n4cccc(C)c4nc3n(CCc3cccs3)c2=N)CC1` is reported as 74.8% (male Sprague-Dawley rat; intraperitoneal, 4 mg/kg).
`Cc1cc(S(=O)(=O)NC2CC(N3CCN(CC4CCN(c5ccc6c(c5F)n(C)c(=O)n6C5CCC(=O)NC5=O)CC4)CC3)C2)ccc1Nc1ncc(C(F)(F)F)c(N2CCCC(C)(O)C2)n1` (stereo not shown) gave a bioavailability of 1% (rat; oral, 10 mg/kg).
`C[C@H]1Oc2cc(cnc2N)-c2c(nn(C)c2C#N)CN(C)C(=O)c2ccc(F)cc21` gave a bioavailability of 8.6% (Sprague-Dawley rat; oral).
For `Cc1cc(S(=O)(=O)N[C@H]2CC[C@H](CN3CCN(c4cccc(NC5CCC(=O)NC5=O)c4)CC3)CC2)ccc1Nc1ncc(C(F)(F)F)c(N2CCC[C@](C)(O)C2)n1` (stereo partly shown), the bioavailability was 13% (rat; oral, 10 mg/kg).
`CCCCC(=O)Nc1ccc(-c2ccc3ncn(CCC)c(=O)c3c2)cn1` gave a bioavailability of 21.1% (male rat; oral, 10 mg/kg).
The bioavailability of `O=C1CCC(N2Cc3cc(C4CCN(Cc5ccccc5)CC4)ccc3C2=O)C(=O)N1` (stereo not shown) is reported as 36.2% (male Sprague-Dawley rat; oral, 3 mg/kg).
`COc1ccc(N(Cc2csc(-c3ccccc3)n2)C(=O)CCCCCC(=O)NO)cc1` gave a bioavailability of 10.3% (female Sprague-Dawley rat; oral).
`Cc1cc(S(=O)(=O)N[C@H]2CC[C@H](CN3CCN(c4ccc(C5CCC(=O)NC5=O)c(Cl)c4)CC3)CC2)ccc1Nc1ncc(C(F)(F)F)c(N2CCC[C@](C)(O)C2)n1` (stereo partly shown) has a bioavailability of 25% (rat; oral, 10 mg/kg).
